Assay results: ChEMBL document CHEMBL1152621, “Synthesis and discovery of pyrazole-5-carbohydrazide N-glycosides as inducer of autophagy in A549 lung cancer cells” (Bioorg Med Chem, 2009)
Activity calls are given as the source filed them. The rule behind the calls is not given here.

Tests used:
A549 [1] = assay: Growth inhibition of human A549 cells after 48 hrs by sulforhodamine B assay; type: functional, cell-based; conditions: A549, 48 h
Outline: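 A549 (RPMI 1640, 10% bovine calf serum, seeded 6250/cm2) exposed 24 h after seeding to compound at 10, 20 or 40 µM, 0.1% DMSO control, for 24 or 48 h. TCA fixation 1 h at 4 °C, 0.4% SRB in 1% acetic acid, dye dissolved in 10 mM Tris base pH 10.5, OD 510 nm; mean ± SE, n = 3.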

A549 [2] = assay: Effect on cell morphology in human A549 cells assessed as induction of vacuolization at 40 uM after 24 hrs by phase contrast microscopy; type: functional, cell-based
Outline: (§1)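 A549 in RPMI 1640 with 10% bovine calf serum, 80 U/ml gentamicin, 37 °C, 5% CO2; seeded at 6250/cm2. Treated with compound or left untreated for 24 or 48 h. Morphology (vacuoles, cell number) photographed at 400× under inverted phase contrast microscope.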

A549 [3] = assay: Effect on cell morphology in human A549 cells assessed as decrease in cell number at 40 uM after 24 hrs by phase contrast microscopy; type: functional, cell-based; outline: as §1
A549 [4] = assay: Effect on cell morphology in human A549 cells assessed as decrease in cell number at 40 uM after 48 hrs by phase contrast microscopy; type: functional, cell-based; outline: as §1
A549 [5] = assay: Induction of necrosis in human A549 cells at 40 uM after 48 hrs assessed as increase in LDH release; type: cell-based; conditions: a549, 48 h
Outline: (§2)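 A549 treated 48 h at 20 or 40 µM, 0.1% DMSO control; culture medium collected and LDH release measured with a commercial lactate dehydrogenase kit; mean ± SE, n = 3.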

A549 [6] = assay: Induction of autophagy in human A549 cells assessed as increase in LC3-II protein level at 40 uM after 48 hrs by Western blot; type: functional, cell-based
Outline: (§3)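 A549 treated 24 or 48 h at 20 or 40 µM. Lysis in 0.5% SDS/Tris pH 7.5 buffer with protease inhibitors; Bradford protein; 15% SDS-PAGE, PVDF, milk block; anti-LC3b, anti-p62, anti-β-actin overnight 4 °C, HRP secondaries, chemiluminescence on X-ray film. Levels normalized to β-actin, expressed as percent of control.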

A549 [7] = assay: Induction of autophagy in human A549 cells assessed as increase in LC3-II protein level at 40 uM after 24 hrs by Western blot; type: functional, cell-based; outline: as §3
A549 [8] = assay: Induction of autophagy in human A549 cells assessed as decrease in p62 protein level at 40 uM after 24 hrs by Western blot; type: functional, cell-based; outline: as §3
A549 [9] = assay: Induction of autophagy in human A549 cells assessed as decrease in p62 protein level at 40 uM after 48 hrs by Western blot; type: functional, cell-based; outline: as §3
A549 [10] = assay: Effect on cell morphology in human A549 cells assessed as induction of vacuolization at 40 uM after 48 hrs by phase contrast microscopy; type: functional, cell-based; outline: as §1
A549 [11] = assay: Effect on cell morphology in human A549 cells assessed as induction of vacuolization at 20 uM after 24 hrs by phase contrast microscopy; type: functional, cell-based; outline: as §1
A549 [12] = assay: Effect on cell morphology in human A549 cells assessed as decrease in cell number at 20 uM after 24 hrs by phase contrast microscopy; type: functional, cell-based; outline: as §1
A549 [13] = assay: Effect on cell morphology in human A549 cells assessed as decrease in cell number at 20 uM after 48 hrs by phase contrast microscopy; type: functional, cell-based; outline: as §1
A549 [14] = assay: Induction of necrosis in human A549 cells at 20 uM after 48 hrs assessed as increase in LDH release; type: cell-based; conditions: a549, 48 h; outline: as §2
A549 [15] = assay: Induction of autophagy in human A549 cells assessed as increase in LC3-II protein level at 20 uM after 48 hrs by Western blot; type: functional, cell-based; outline: as §3
A549 [16] = assay: Induction of autophagy in human A549 cells assessed as increase in LC3-II protein level at 20 uM after 24 hrs by Western blot; type: functional, cell-based; outline: as §3
A549 [17] = assay: Induction of autophagy in human A549 cells assessed as decrease in p62 protein level at 20 uM after 24 hrs by Western blot; type: functional, cell-based; outline: as §3
A549 [18] = assay: Induction of autophagy in human A549 cells assessed as decrease in p62 protein level at 20 uM after 48 hrs by Western blot; type: functional, cell-based; outline: as §3

| IC50 (A549 [1]) | SMILES | Activity (A549 [2]) | Activity (A549 [3]) | Activity (A549 [4]) | Activity (A549 [5]) | Activity (A549 [6]) | Activity (A549 [7]) | Activity (A549 [8]) | Activity (A549 [9]) | Activity (A549 [10]) | further results |
| --- | --- | --- | --- | --- | --- | --- | --- | --- | --- | --- | --- |
| 26.6 µM | CC(C)(C)c1ccc(Cn2nc(-c3ccc(Cl)cc3)cc2C(=O)NN[C@@H]2O[C@H](CO)[C@@H](O)[C@H](O)[C@H]2O)cc1 | Active | Active | Active | Non-toxic | Active | inactive | Active | Active | – | – |
| 35 µM | O=C(NN[C@@H]1O[C@H](CO)[C@@H](O)[C@H](O)[C@H]1O)c1cc(-c2ccc(Cl)cc2)nn1Cc1ccc(Cl)nc1 | – | – | – | Non-toxic | – | – | – | – | Active | – |
| 21.6 µM | CC(C)(C)c1ccc(Cn2nc(-c3ccccc3)cc2C(=O)NN[C@@H]2O[C@H](CO)[C@@H](O)[C@H](O)[C@H]2O)cc1 | Active | Active | Active | Non-toxic | Active | inactive | Active | Active | – | – |
| 15.2 µM | CC(C)(C)c1ccc(Cn2nc(-c3ccccc3)cc2C(=O)NN[C@@H]2OC[C@@H](O)[C@H](O)[C@H]2O)cc1 | Active | Active | Active | Non-toxic | Active | inactive | Active | Active | – | – |
| 13.9 µM | CC(C)(C)c1ccc(Cn2nc(-c3ccc(Cl)cc3)cc2C(=O)NN[C@@H]2OC[C@@H](O)[C@H](O)[C@H]2O)cc1 | – | – | – | Toxic | – | – | – | – | – | Activity (A549 [11]): Active; Activity (A549 [12]): Active; Activity (A549 [13]): Active; Activity (A549 [14]): Non-toxic; Activity (A549 [15]): Active; Activity (A549 [16]): inactive; Activity (A549 [17]): Active; Activity (A549 [18]): Active |
| 24.9 µM | COc1ccc(-c2cc(C(=O)NN[C@@H]3OC[C@@H](O)[C@H](O)[C@H]3O)n(Cc3ccc(C(C)(C)C)cc3)n2)cc1 | – | – | – | Non-toxic | – | – | – | – | Active | – |
| 38.9 µM | COc1ccc(-c2cc(C(=O)NN[C@@H]3O[C@H](CO)[C@@H](O)[C@H](O)[C@H]3O)n(Cc3ccc(C(C)(C)C)cc3)n2)cc1 | – | – | – | Non-toxic | – | – | – | – | Active | – |
| 31.8 µM | O=C(NN[C@@H]1O[C@H](CO)[C@@H](O)[C@H](O)[C@H]1O)c1cc(-c2ccc(Cl)cc2)nn1Cc1ccccc1 | – | – | – | Non-toxic | – | – | – | – | – | – |
